Assay results: article PMC3493172 (Biochemistry, 2012)
Where a chain is given by its changes, count along the chain named. Values joined by “and” are separate entries in the source; they are usually repeats but may differ in a detail not shown here. Equal entries are not always repeated. Where two headings read alike, the source gives them in different places.

Legend:
[1] = target: T1, EAAC1R446Q (Rattus norvegicus, UniProt P51907, R446Q); assay: Whole-cell current recording of EAAC1 with the R446Q mutation, exchange mode; assay type: cell-based; conditions: application of 1 mM L-glutamate or 0.2 mM TBOA; NaSCN pipette; 0 mV
T1 sequence (P51907 1-523 R446Q): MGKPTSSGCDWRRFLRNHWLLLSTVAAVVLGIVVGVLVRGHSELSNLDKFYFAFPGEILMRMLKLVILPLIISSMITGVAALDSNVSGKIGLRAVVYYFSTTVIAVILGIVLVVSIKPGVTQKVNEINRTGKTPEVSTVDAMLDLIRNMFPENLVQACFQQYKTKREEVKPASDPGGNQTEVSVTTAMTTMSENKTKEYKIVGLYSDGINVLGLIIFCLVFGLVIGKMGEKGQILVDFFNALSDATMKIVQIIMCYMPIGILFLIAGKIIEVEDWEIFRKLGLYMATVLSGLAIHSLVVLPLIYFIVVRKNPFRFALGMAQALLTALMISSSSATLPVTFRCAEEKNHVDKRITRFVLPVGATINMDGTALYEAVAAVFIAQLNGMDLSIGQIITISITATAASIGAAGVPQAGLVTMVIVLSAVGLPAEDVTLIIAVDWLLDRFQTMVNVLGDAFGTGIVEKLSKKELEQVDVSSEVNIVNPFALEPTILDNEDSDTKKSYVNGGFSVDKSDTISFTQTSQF

[2] = target: T2, EAAC1 (Rattus norvegicus, UniProt P51907); assay: Whole-cell current recording of EAAC1WT expressed in HEK 293T cells; assay type: cell-based; conditions: for effect on anion current when applied alone: 100 μM applied alone, intracellular SCN−
T2 sequence (P51907 1-523): T1 sequence (P51907 1-523 R446Q) with Q446R
In short: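 HEK 293T cells transfected with EAAC1 plasmid plus RFP DNA (JetPRIME) and used at least 24 h later; whole-cell patch clamp held at 0 mV. Ki came from test-compound dose-response curves of glutamate-induced anion current at 20, 50 and 100 μM L-glutamate (forward mode: 140 mM NaCl outside, 140 mM KSCN pipette). Reverse mode used KSCN outside with NaCl + 10 mM L-Glu in the pipette. Homoexchange used NaCl + 1 mM L-glutamate outside with NaSCN + 10 mM L-glutamate in the pipette.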

[3] = test system: glutamate transport; conditions: cited from earlier work
[4] = physiological conditions; cited from earlier work
[5] = pKa of the 3-hydroxyl-Δ2-isoxazoline group; assay type: physicochemical; conditions: pH 7.3, based on its pKa
[6] = target: T2, EAAC1; assay: Pre-incubation / rapid solution exchange experiment; assay type: cell-based
In short: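 Transfected HEK 293T cells, whole-cell at 0 mV; bath 140 mM NaMES, pipette 140 mM KSCN. Test compound (3, 20 or 100 μM) applied 2 s by solution exchange, then rapid washout with simultaneous switch to 1 mM L-glutamate (~10 ms exchange resolution, ~100 mbar). Responses normalised to a 100 μM glutamate control, n = 3; observed rate constants taken as 1/τ.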

[7] = cited from earlier work
[8] = target: T2, EAAC1; assay: Laser-pulse photolysis of MNI-caged glutamate, pre-steady-state kinetics; assay type: cell-based
In short: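 HEK 293T cells co-transfected with EAAC1 and RFP plasmids, used ≥24 h later; whole-cell clamp at 0 mV. 1 mM MNI-caged L-glutamate pre-applied 4 s, then ~5 ns 355 nm pulse releasing ~60–100 μM glutamate; 160 ms at 50 kHz, ±10 μM test compound. Bath 140 mM NaMES; pipette 140 mM KMES (transport) or KSCN (anion). Exponential fits→decay rate constants.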

[9] = test system: glutamate transporters in synaptosomes prepared from rat brains; conditions: (+)-HIP-B eutomer versus (−)-HIP-B; cited from earlier work

| Compound | current induced in EAAC1R446Q [1] | effect on anion current when applied alone ([2]; 0 mV) | apparent affinity for inhibition of glutamate transport [3] | neurotoxicity [4] | fraction in neutral form [5] | bimolecular rate constant for binding ([6]; estimated from Ki in the 20 μM range and dissociation on the 50 ms time scale) | time scale of binding at the relevant concentration range ([6]; estimated from bimolecular rate constant) | time for full reversal of inhibition ([6]; washout) | time scale of dissociation from binding site ([6]; washout experiment) | transport current when applied alone ([2]; 100 μM, NaMES extracellular, KMES pipette, 0 mV) | alleviation of TBOA (1 μM) inhibition of leak anion current ([2]; any concentration tested, up to 70 μM, in the presence of 1 μM TBOA) | Ki ([2]; read-out: Ki value (range used for estimate), approximate value in discussion) | Ki ([2]; read-out: inhibition constant Ki, glutamate-induced anion current, forward transport mode, 20 μM glutamate, n = 3, 0 mV, KSCN pipette) | Ki ([2]; read-out: inhibition constant Ki, glutamate-induced anion current, forward transport mode, 100 μM glutamate, n = 3, 0 mV, KSCN pipette) | Ki ([2]; read-out: inhibition constant in the reverse transport mode, 20 μM glutamate, n = 3, reverse transport mode) | pKa of the 3-hydroxyl-Δ2-isoxazoline group [7] | effect on peak of transient anion current ([8]; anion conducting mode) | effect on decay time constants τfast and τslow of transient transport current ([8]; forward transport mode) | eudismic ratio, inhibition of [3H]D-aspartate uptake [9] | time constant for activation of anion current by glutamate ([6]; 1 mM glutamate, no inhibitor, limited by solution exchange) |
| --- | --- | --- | --- | --- | --- | --- | --- | --- | --- | --- | --- | --- | --- | --- | --- | --- | --- | --- | --- | --- |
| N[C@H](C(=O)O)[C@H](OCc1ccccc1)C(=O)O (racemic) [TBOA, DL-threo-β-benzyloxyaspartic acid] | < 5 pA | generated outward current | sub-μM range | neurotoxic |  |  |  |  |  |  |  |  |  |  |  |  |  |  |  |  |
| O=C(O)[C@H]1NC[C@@H]2C(O)=NO[C@@H]21 [(+)-HIP-B, (+)-(3aS,6S,6aS)-3-Hydroxy-4,5,6,6a-tetrahydro-3aH-pyrrolo[3,4-d]isoxazole-6-carboxylic acid] |  | did not induce or inhibit anion current |  |  | less than 1% | ~10^6 M^−1s^−1 | 20 to 50 ms | ≤ 500 ms | 50 to 60 ms and ~50 ms | did not elicit transport current | unable to alleviate the TBOA effect | ~20 µM | 8.7 ± 1.5 µM | 9.2 ± 1.2 µM | 23.2 ± 2.5 µM | 5.1 | inhibited strongly | virtually unaffected | 10 |  |
| N[C@@H](CCC(=O)O)C(=O)O [glutamate, L-glutamate, reference compound] | < 5 pA |  |  |  |  |  |  |  |  |  |  |  |  |  |  |  |  |  |  | 7 ± 2 ms |
